Assays:
Hepatocyte [1] = assay: Induction of CYP2B6 mRNA expression in human hepatocytes assessed as bupropion hydroxylation up to 25 uM by LC-MS/MS analysis; assay type: ADME, cell-based
Procedure, shortened: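 Freshly isolated primary human hepatocytes from three donors were dosed once daily for 3 consecutive days at 0.2, 1, 5 and 25 µM, with 0.1% DMSO as vehicle control and phenobarbital 1000 µM as the CYP2B6 inducer control. Microsomes were then incubated with 250 µM bupropion at 0.02 mg/ml protein, and metabolite formed was measured by LC-MS/MS. Fold induction is relative to DMSO.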

[2] = Oral bioavailability in dog; assay type: ADME, organism-based, Canis lupus familiaris; settings: in vivo
Cytochrome P450 3A5 = Cytochrome P450 3A5 (Homo sapiens, UniProt P20815); assay: Drug metabolism assessed as human CYP3A5-mediated 5-hydroxy saxagliptin formation at 10 uM after 30 mins by LC-MS/MS analysis; assay type: ADME; settings: recombinant enzyme, 0.5 h
Cytochrome P450 2A6 = biological target: T1, Cytochrome P450 2A6 (Homo sapiens, UniProt P11509); assay: Inhibition of CYP2A6 in human liver microsomes assessed as coumarin 7-hydroxylation after 3 mins by LC-MS/MS analysis in presence of NADPH; assay type: ADME
T1 sequence (P11509 whole entry): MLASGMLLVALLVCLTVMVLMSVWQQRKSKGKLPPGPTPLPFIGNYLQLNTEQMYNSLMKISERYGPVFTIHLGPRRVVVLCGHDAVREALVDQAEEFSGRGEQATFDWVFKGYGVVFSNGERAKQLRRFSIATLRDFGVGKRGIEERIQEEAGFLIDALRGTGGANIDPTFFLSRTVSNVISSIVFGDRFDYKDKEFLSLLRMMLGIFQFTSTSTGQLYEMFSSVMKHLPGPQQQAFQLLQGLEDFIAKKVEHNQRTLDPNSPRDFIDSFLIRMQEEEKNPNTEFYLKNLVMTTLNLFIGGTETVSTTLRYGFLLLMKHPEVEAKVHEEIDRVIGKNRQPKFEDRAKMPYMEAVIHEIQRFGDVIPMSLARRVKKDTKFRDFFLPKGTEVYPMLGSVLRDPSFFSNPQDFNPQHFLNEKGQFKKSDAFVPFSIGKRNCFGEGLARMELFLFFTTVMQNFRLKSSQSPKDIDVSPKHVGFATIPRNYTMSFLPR

Cytochrome P450 3A4 [3] = biological target: T2, Cytochrome P450 3A4 (Homo sapiens, UniProt P08684); assay: Inhibition of CYP3A4 in human liver microsomes assessed as testosterone 6beta-hydroxylation after 3 mins by LC-MS/MS analysis in presence of NADPH; assay type: ADME
Hepatocyte [4] = assay: Cytotoxicity against human hepatocytes assessed as change in morphological integrity up to 100 uM; assay type: cell-based
Hepatocyte [5] = assay: Cytotoxicity against human hepatocytes up to 100 uM by lactate dehydrogenase assay; assay type: cell-based
Hepatocyte [6] = assay: Induction of CYP2B6 mRNA expression in human hepatocytes assessed as bupropion hydroxylation up to 100 uM by LC-MS/MS analysis; assay type: ADME, cell-based
Procedure, shortened: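 Primary hepatocytes from three donors treated once daily for 3 days: saxagliptin 0.2–25 µM, M2 0.2–100 µM, 0.1% DMSO as vehicle. Microsomal activity assayed by LC-MS/MS: phenacetin 100 µM with 0.02 mg/ml protein (CYP1A2), bupropion 250 µM with 0.02 mg/ml (CYP2B6), testosterone 200 µM with 0.01 mg/ml (CYP3A4). mRNA measured by TaqMan qPCR as 2^ΔCT relative to endogenous control and DMSO.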

Cytochrome P450 3A4 [7] = biological target: T2, Cytochrome P450 3A4; assay: Drug metabolism assessed as human CYP3A4-mediated metabolite formation treated with 10 uM of [14C]saxagliptin after 30 mins by LC-MS/MS analysis; assay type: ADME; settings: recombinant enzyme, 0.5 h
Procedure, shortened: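 Expressed human CYP3A4 or CYP3A5 at 500 pmol/ml, incubated with 10 µM [14C]saxagliptin and 1 mM NADPH in 100 mM phosphate buffer pH 7.4 at 37°C for 30 min. Stopped with ice-cold acetonitrile; analysed by LC-MS/MS and off-line radioanalysis.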

T2 sequence (P08684 whole entry): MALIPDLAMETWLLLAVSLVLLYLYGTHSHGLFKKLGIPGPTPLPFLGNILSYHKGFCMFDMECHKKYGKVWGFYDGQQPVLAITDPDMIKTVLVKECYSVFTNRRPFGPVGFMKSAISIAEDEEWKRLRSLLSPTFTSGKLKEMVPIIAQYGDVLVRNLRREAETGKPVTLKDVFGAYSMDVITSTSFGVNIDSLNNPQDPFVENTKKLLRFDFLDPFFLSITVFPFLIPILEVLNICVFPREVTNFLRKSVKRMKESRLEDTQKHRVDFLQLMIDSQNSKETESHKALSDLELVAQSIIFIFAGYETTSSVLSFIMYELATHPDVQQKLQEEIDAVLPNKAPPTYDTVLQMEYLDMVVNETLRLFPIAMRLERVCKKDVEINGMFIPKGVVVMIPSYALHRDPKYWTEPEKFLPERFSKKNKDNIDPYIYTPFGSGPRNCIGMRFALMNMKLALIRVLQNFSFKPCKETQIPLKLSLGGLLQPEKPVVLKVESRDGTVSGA
Sequence of Cytochrome P450 3A5 (P20815 whole entry): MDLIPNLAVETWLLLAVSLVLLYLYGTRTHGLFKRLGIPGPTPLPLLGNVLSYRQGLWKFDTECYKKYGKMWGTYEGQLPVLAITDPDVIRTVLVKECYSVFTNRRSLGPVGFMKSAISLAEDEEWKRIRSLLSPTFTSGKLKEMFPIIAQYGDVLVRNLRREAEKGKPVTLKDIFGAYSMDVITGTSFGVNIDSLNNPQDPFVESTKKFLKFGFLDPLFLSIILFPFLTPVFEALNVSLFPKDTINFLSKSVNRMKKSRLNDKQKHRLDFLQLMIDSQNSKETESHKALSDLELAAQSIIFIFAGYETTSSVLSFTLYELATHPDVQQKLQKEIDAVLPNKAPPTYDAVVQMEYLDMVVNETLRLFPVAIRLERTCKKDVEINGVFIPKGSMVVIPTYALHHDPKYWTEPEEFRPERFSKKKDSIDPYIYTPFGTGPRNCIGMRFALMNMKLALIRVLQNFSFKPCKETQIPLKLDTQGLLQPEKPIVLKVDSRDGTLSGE

Activity (Hepatocyte [1])	bioavailability [2] [%]	Drug metabolism (Cytochrome P450 3A5)	IC50 (Cytochrome P450 2A6) [µM]	IC50 (Cytochrome P450 3A4 [3]) [µM]	Activity (Hepatocyte [6])	Drug metabolism (Cytochrome P450 3A4 [7])	Compound	Activity (Hepatocyte [4])	Activity (Hepatocyte [5])
Not Active	76	metabolite_detected					N#C[C@@H]1C[C@@H]2C[C@@H]2N1C(=O)[C@@H](N)C12CC3CC(CC(O)(C3)C1)C2 [SAXAGLIPTIN ANHYDROUS]		
			> 200	> 200	Not Active	metabolite_detected	N#C[C@@H]1C[C@@H]2C[C@@H]2N1C(=O)[C@@H](N)C12CC3CC(O)(CC(O)(C3)C1)C2	Non-toxic	Non-toxic

Source: ChEMBL document CHEMBL3526095, “Characterization of the in vitro and in vivo metabolism and disposition and cytochrome P450 inhibition/induction profile of saxagliptin in human” (Drug Metab Dispos, 2012)
